A word on the IC50: it is the point on the concentration scale where inhibition reaches its midpoint. The term inhibition denotes the drop in the measured response relative to a control, in per cent.

Where two headings read alike, the source gives them in different places.

Here are results for 29 compounds from PMC4980839 (Archiv der Pharmazie, 2010).

What all share (type): biochemical
One assay has as its target human PDE5 (Homo sapiens, UniProt O76074). The experiment in a line: PDE5 inhibition, IMAP fluorescence polarization phosphodiesterase assay. As to conditions: for inhibition at 50 µM: read-out: % cGMP inhibition (50 μM).
A further assay concerns the target PDE3B (Homo sapiens, UniProt Q13370). As to the kind of experiment: PDE3B inhibition. The essentials:
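Reaction started with a substrate solution of 50 nM TAMRA-cGMP and/or Fl-cAMP. Run 60 min at room temperature, stopped with IMAP binding solution. Hydrolysis read as fluorescence polarization (TAMRA 530–590 nm).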

The next assay deals with PDE11A (Homo sapiens, UniProt Q9HCR9). As to the kind of experiment: PDE11A inhibition.
Sequence of PDE11A (Q9HCR9 whole entry): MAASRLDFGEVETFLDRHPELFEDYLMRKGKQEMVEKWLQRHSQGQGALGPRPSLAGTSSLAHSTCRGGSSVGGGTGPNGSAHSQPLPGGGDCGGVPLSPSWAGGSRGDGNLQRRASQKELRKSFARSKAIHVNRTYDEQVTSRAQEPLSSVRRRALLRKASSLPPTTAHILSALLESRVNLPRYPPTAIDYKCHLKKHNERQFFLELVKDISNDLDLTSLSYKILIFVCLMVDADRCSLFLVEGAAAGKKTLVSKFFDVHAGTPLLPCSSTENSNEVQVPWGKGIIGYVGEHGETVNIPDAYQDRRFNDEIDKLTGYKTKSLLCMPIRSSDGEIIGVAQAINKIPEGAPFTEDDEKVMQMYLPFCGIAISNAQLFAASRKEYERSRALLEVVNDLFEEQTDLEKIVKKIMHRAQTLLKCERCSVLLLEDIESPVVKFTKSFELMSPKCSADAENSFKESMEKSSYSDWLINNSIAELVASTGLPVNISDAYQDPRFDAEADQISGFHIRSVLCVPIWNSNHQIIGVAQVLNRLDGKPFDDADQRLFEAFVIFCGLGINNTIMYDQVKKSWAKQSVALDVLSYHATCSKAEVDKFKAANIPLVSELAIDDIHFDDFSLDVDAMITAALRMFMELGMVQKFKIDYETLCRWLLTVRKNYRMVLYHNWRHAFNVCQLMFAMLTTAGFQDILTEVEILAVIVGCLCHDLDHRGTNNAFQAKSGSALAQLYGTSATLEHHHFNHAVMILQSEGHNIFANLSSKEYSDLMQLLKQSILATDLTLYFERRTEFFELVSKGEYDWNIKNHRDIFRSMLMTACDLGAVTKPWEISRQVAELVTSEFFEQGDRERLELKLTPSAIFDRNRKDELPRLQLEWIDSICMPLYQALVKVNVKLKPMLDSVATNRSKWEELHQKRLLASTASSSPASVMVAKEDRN
The target in another assay is PDE4B (Homo sapiens, UniProt Q07343). As to the kind of experiment: PDE4B inhibition.
Sequence of PDE4B (Q07343 whole entry): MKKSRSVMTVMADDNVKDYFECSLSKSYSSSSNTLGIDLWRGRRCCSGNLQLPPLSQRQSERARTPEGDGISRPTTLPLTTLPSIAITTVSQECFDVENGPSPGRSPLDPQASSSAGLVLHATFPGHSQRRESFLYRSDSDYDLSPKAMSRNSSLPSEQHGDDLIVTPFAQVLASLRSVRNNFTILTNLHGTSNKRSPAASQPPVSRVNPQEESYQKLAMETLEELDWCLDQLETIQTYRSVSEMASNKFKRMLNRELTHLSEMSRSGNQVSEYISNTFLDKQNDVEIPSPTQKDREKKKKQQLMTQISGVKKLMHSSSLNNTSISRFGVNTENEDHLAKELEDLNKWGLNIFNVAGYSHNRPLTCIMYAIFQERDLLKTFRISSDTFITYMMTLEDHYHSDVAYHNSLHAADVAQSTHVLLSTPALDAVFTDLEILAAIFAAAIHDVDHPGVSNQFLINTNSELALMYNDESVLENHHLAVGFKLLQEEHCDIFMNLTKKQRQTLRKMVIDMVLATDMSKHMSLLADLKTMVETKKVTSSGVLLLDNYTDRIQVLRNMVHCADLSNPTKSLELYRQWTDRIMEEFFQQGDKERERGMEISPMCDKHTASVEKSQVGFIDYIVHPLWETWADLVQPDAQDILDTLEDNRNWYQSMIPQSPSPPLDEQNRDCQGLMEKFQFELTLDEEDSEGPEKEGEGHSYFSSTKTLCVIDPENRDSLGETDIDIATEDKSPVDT
Setting [1] is: read-out: IC50 PDE3B cGMP, cGMP as substrate.

Sequence of PDE3B (Q13370 592-1112 limits assumed): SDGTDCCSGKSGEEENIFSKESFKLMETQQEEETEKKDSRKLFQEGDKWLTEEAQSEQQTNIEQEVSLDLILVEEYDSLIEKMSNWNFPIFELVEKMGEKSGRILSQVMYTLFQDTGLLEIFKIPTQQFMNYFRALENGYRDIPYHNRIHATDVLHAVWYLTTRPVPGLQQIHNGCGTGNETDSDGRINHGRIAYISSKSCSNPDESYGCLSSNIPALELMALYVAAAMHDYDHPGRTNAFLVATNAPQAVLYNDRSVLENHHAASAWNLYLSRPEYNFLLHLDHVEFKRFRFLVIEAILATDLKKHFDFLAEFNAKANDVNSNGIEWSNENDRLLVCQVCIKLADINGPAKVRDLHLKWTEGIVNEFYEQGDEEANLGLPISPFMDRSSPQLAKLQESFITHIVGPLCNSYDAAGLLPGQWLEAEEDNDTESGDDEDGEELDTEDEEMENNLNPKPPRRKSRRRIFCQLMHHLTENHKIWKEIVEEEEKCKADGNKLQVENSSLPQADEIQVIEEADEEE

In the case of `O=C1[C@@H]2Cc3c([nH]c4ccccc34)[C@@H](c3ccc(Cl)cc3)N2C(=O)N1c1ccc(Cl)cc1` [XVI, (5R,11aS)-2,5-Bis(4-chlorophenyl)-5,6,11,11a-tetrahydro-1H-imidazo[1’,5’:1,6]pyrido[3,4-b]indole-1,3(2H)-dione], at human PDE5, half-maximal inhibition (IC50) required 1090 nM and the inhibition at 50 µM was 84%.
Consider `CC(C)(C)N1CC(=O)N2[C@@H](c3ccc(Cl)cc3)c3[nH]c4ccccc4c3C[C@H]2C1=O` [XXVII, (6S,12aS)-2-tert-Butyl-6-(4-chlorophenyl)-2,3,6,7,12,12a-hexahydropyrazino[1’,2’:1,6]pyrido[3,4-b]indole-1,4-dione], for which the inhibition at 50 µM at human PDE5 came out at 42%.
In the case of `CN1CC(=O)N2[C@H](c3ccc4c(c3)OCO4)c3[nH]c4ccccc4c3C[C@@H]2C1=O` [Tadalafil, reference compound], the IC50 on PDE3B and on PDE3B (setting [1]) was over 50000 nM each time.
Take `CCN1CC(=O)N2[C@H](c3ccc(Cl)cc3)c3[nH]c4ccccc4c3C[C@@H]2C1=O` [XXI, (6R,12aR)-2-Ethyl-6-(4-chlorophenyl)-2,3,6,7,12,12a-hexahydropyrazino[1’,2’:1,6]pyrido[3,4-b]indole-1,4-dione]: the “potency compared with tadalafil” value at human PDE5 (PDE5 IC50 relative to tadalafil) is “two-fold”. Besides, the inhibition at 50 µM at human PDE5 is 102%. In addition, the IC50 is 3 nM at human PDE5 (read-out: IC50 PDE5A, Table 5 PDE panel); 706 nM against PDE11A (IC50 PDE11A cAMP, cAMP as substrate); 157 nM against PDE11A (IC50 PDE11A cGMP, cGMP as substrate); over 50000 nM against PDE4B; over 50000 nM against PDE3B; over 50000 nM on PDE3B (setting [1]). Further, at PDE11A (PDE11A with cGMP versus PDE5 with cGMP), the “Selectivity index IC50 (PDE11/PDE5) cGMP/cGMP” value is 52.3.
In the case of `O=C1[C@H]2Cc3c([nH]c4ccccc34)[C@@H](c3ccc(Cl)cc3)N2C(=O)N1c1ccc(Cl)cc1` [XIII, (5R,11aR)-2,5-Bis(4-chlorophenyl)-5,6,11,11a-tetrahydro-1H-imidazo[1’,5’:1,6]pyrido[3,4-b]indole-1,3(2H)-dione], the inhibition at 50 µM at human PDE5 came to 22%.
Take `COC(=O)[C@H]1Cc2c([nH]c3ccccc23)[C@H](c2ccc(Cl)cc2)N1C(=O)CCl` [XVIII, Methyl (1S,3R)-1-(4-chlorophenyl)-2-(chloroacetyl)-2,3,4,9-tetrahydro-1H-β-carboline-3-carboxylate]: at human PDE5, the inhibition at 50 µM is 6%.
Take `CC(C)(C)N1C(=O)[C@@H]2Cc3c([nH]c4ccccc34)[C@H](c3ccc(Cl)cc3)N2C1=O` [XI, (5S,11aS)-2-tert-Butyl-5-(4-chlorophenyl)-5,6,11,11a-tetrahydro-1H-imidazo[1’,5’:1,6]pyrido[3,4-b]indole-1,3(2H)-dione]: the inhibition at 50 µM at human PDE5 came to 20%.
Still for that read-out and setting: under `COC(=O)[C@@H]1Cc2c([nH]c3ccccc23)[C@@H](c2ccc(Cl)cc2)N1C(=O)CCl` [XX, Methyl (1R,3S)-1-(4-chlorophenyl)-2-(chloroacetyl)-2,3,4,9-tetrahydro-1H-β-carboline-3-carboxylate] stands 78%.
Regarding `CCN1CC(=O)N2[C@H](c3ccc(Cl)cc3)c3[nH]c4ccccc4c3C[C@H]2C1=O` [XXIV, (6R,12aS)-2-Ethyl-6-(4-chlorophenyl)-2,3,6,7,12,12a-hexahydropyrazino[1’,2’:1,6]pyrido[3,4-b]indole-1,4-dione], at human PDE5, inhibition was half-maximal at 1200 nM (IC50) and the inhibition at 50 µM amounted to 87%.
Regarding `CC(C)(C)N1CC(=O)N2[C@@H](c3ccc(Cl)cc3)c3[nH]c4ccccc4c3C[C@@H]2C1=O` [XXVI, (6S,12aR)-2-tert-Butyl-6-(4-chlorophenyl)-2,3,6,7,12,12a-hexahydropyrazino[1’,2’:1,6]pyrido[3,4-b]indole-1,4-dione], the inhibition at 50 µM on human PDE5 came to 10%.
As for `COC(=O)[C@@H]1Cc2c([nH]c3ccccc23)[C@H](c2ccc(Cl)cc2)N1` [III, Methyl (1S,3S)-1-(4-chlorophenyl)-2,3,4,9-tetrahydro-1H-β-carboline-3-carboxylate], the inhibition at 50 µM at human PDE5 stood at 9%.
On the same count and under the same terms, under `COC(=O)[C@H]1Cc2c([nH]c3ccccc23)[C@H](c2ccc(Cl)cc2)N1` [II, Methyl (1S,3R)-1-(4-chlorophenyl)-2,3,4,9-tetrahydro-1H-β-carboline-3-carboxylate] stands 4%.
For `CCN1CC(=O)N2[C@@H](c3ccc(Cl)cc3)c3[nH]c4ccccc4c3C[C@@H]2C1=O` [XXII, (6S,12aR)-2-Ethyl-6-(4-chlorophenyl)-2,3,6,7,12,12a-hexahydropyrazino[1’,2’:1,6]pyrido[3,4-b]indole-1,4-dione], on human PDE5, the IC50 turned out to be 1720 nM and the inhibition at 50 µM came to 80%.
With `CCN1CC(=O)N2[C@@H](c3ccc(Cl)cc3)c3[nH]c4ccccc4c3C[C@H]2C1=O` [XXIII, (6S,12aS)-2-Ethyl-6-(4-chlorophenyl)-2,3,6,7,12,12a-hexahydropyrazino[1’,2’:1,6]pyrido[3,4-b]indole-1,4-dione], on human PDE5, the inhibition at 50 µM worked out at 45%.
As for `CCN1C(=O)[C@H]2Cc3c([nH]c4ccccc34)[C@@H](c3ccc(Cl)cc3)N2C1=O` [V, (5R,11aR)-2-Ethyl-5-(4-chlorophenyl)-5,6,11,11a-tetrahydro-1H-imidazo[1’,5’:1,6]pyrido[3,4-b]indole-1,3(2H)-dione], on human PDE5, the IC50 was determined as 1100 nM and the inhibition at 50 µM amounted to 85%.
`CC(C)(C)N1C(=O)[C@H]2Cc3c([nH]c4ccccc34)[C@H](c3ccc(Cl)cc3)N2C1=O` [X, (5S,11aR)-2-tert-Butyl-5-(4-chlorophenyl)-5,6,11,11a-tetrahydro-1H-imidazo[1’,5’:1,6]pyrido[3,4-b]indole-1,3(2H)-dione]: at human PDE5, the inhibition at 50 µM was determined as 54%.
As for `O=C1[C@H]2Cc3c([nH]c4ccccc34)[C@H](c3ccc(Cl)cc3)N2C(=O)N1c1ccc(Cl)cc1` [XIV, (5S,11aR)-2,5-Bis(4-chlorophenyl)-5,6,11,11a-tetrahydro-1H-imidazo[1’,5’:1,6]pyrido[3,4-b]indole-1,3(2H)-dione], at human PDE5, the inhibition at 50 µM worked out at 29%.
On the same count and under the same terms, under `COC(=O)[C@@H]1Cc2c([nH]c3ccccc23)[C@@H](c2ccc(Cl)cc2)N1` [IV, Methyl (1R,3S)-1-(4-chlorophenyl)-2,3,4,9-tetrahydro-1H-β-carboline-3-carboxylate] stands 48%.
Still for that read-out and setting: under `COC(=O)[C@H]1Cc2c([nH]c3ccccc23)[C@@H](c2ccc(Cl)cc2)N1` [I, Methyl (1R,3R)-1-(4 chlorophenyl)-2,3,4,9-tetrahydro-1H-β-carboline-3-carboxylate] stands 35%; under `COC(=O)[C@H]1Cc2c([nH]c3ccccc23)[C@@H](c2ccc(Cl)cc2)N1C(=O)CCl` [XVII, Methyl (1R,3R)-1-(4-chlorophenyl)-2-(chloroacetyl)-2,3,4,9-tetrahydro-1H-β-carboline-3-carboxylate], 25%.
`COC(=O)[C@@H]1Cc2c([nH]c3ccccc23)[C@H](c2ccc(Cl)cc2)N1C(=O)CCl` [XIX, Methyl (1S, 3S)-1-(4-chlorophenyl)-2-(chloroacetyl)-2,3,4,9-tetrahydro-1H-b-carboline-3-carboxylate]: the “% cGMP inhibition (50 μM)” value on human PDE5 (PDE5, compound at 50 μM, triplicate, TAMRA-cGMP substrate) was 6%.
As for `CC(C)(C)N1CC(=O)N2[C@H](c3ccc(Cl)cc3)c3[nH]c4ccccc4c3C[C@@H]2C1=O` [XXV, (6R,12aR)-2-tert-Butyl-6-(4-chlorophenyl)-2,3,6,7,12,12a-hexahydropyrazino[1’,2’:1,6]pyrido[3,4-b]indole-1,4-dione], at human PDE5, the inhibition at 50 µM was 55%.
On to `O=C1[C@@H]2Cc3c([nH]c4ccccc34)[C@H](c3ccc(Cl)cc3)N2C(=O)N1c1ccc(Cl)cc1` [XV, (5S,11aS)-2,5-Bis(4-chlorophenyl)-5,6,11,11a-tetrahydro-1H-imidazo[1’,5’:1,6]pyrido[3,4-b]indole-1,3(2H)-dione], for which the inhibition at 50 µM at human PDE5 worked out at 33%.
For the compound `CC(C)(C)N1C(=O)[C@H]2Cc3c([nH]c4ccccc34)[C@@H](c3ccc(Cl)cc3)N2C1=O` [IX, (5R,11aR)-2-tert-Butyl-5-(4-chlorophenyl)-5,6,11,11a-tetrahydro-1H-imidazo[1’,5’:1,6]pyrido[3,4-b]indole-1,3(2H)-dione], on human PDE5, inhibition was half-maximal at 600 nM (IC50) and the inhibition at 50 µM worked out at 100%.
For `CC(C)(C)N1CC(=O)N2[C@H](c3ccc(Cl)cc3)c3[nH]c4ccccc4c3C[C@H]2C1=O` [XXVIII, (6R,12aS)-2-tert-Butyl-6-(4-chlorophenyl)-2,3,6,7,12,12a-hexahydropyrazino[1’,2’:1,6]pyrido[3,4-b]indole-1,4-dione], the inhibition at 50 µM on human PDE5 came out at 55%.
Still for that read-out and setting: under `CCN1C(=O)[C@@H]2Cc3c([nH]c4ccccc34)[C@@H](c3ccc(Cl)cc3)N2C1=O` [VIII, (5R,11aS)-2-Ethyl-5-(4-chlorophenyl)-5,6,11,11a-tetrahydro-1H-imidazo[1’,5’:1,6]pyrido[3,4-b]indole-1,3(2H)-dione] stands 102%.
As to `CC(C)(C)N1C(=O)[C@@H]2Cc3c([nH]c4ccccc34)[C@@H](c3ccc(Cl)cc3)N2C1=O` [XII, (5R,11aS)-2-tert-Butyl-5-(4-chlorophenyl)-5,6,11,11a-tetrahydro-1H-imidazo[1’,5’:1,6]pyrido[3,4-b]indole-1,3(2H)-dione], on human PDE5, the concentration for half-maximal inhibition (IC50) was over 10000 nM and the inhibition at 50 µM was 83%.
For `CCN1C(=O)[C@@H]2Cc3c([nH]c4ccccc34)[C@H](c3ccc(Cl)cc3)N2C1=O` [VII, (5S,11aS)-2-Ethyl-5-(4-chlorophenyl)-5,6,11,11a-tetrahydro-1H-imidazo[1’,5’:1,6]pyrido[3,4-b]indole-1,3(2H)-dione], the inhibition at 50 µM on human PDE5 was 30%.
The same measure, in the same setting: under `CCN1C(=O)[C@H]2Cc3c([nH]c4ccccc34)[C@H](c3ccc(Cl)cc3)N2C1=O` [VI, (5S,11aR)-2-Ethyl-5-(4-chlorophenyl)-5,6,11,11a-tetrahydro-1H-imidazo[1’,5’:1,6]pyrido[3,4-b]indole-1,3(2H)-dione] stands 47%.
